Assay results reported in ChEMBL document CHEMBL5696444 (Nat Commun, 2017).
The source made the active and inactive calls. The calls are words filed in the database; no cut-off is given here.

Assays:
[1] = molecular target: Tyrosine-protein kinase JAK2 (Homo sapiens) (UniProt O60674); test: Inhibition of JAK2 (unknown origin) at 1000 nM in the presence of ATP by Kinome scan method relative to control
[2] = molecular target: Mast/stem cell growth factor receptor Kit (Homo sapiens) (UniProt P10721); test: Inhibition of KIT (unknown origin) at 1000 nM in the presence of ATP by Kinome scan method relative to control
[3] = molecular target: Glycogen synthase kinase-3 beta (Homo sapiens) (UniProt P49841); test: Inhibition of GSK3B (unknown origin) at 1000 nM in the presence of ATP by Kinome scan method relative to control
[4] = molecular target: Serine/threonine-protein kinase Nek2 (Homo sapiens) (UniProt P51955); test: Inhibition of NEK2 (unknown origin) at 1000 nM in the presence of ATP by Kinome scan method relative to control
Sequence of Serine/threonine-protein kinase Nek2 (Homo sapiens) (P51955 whole entry): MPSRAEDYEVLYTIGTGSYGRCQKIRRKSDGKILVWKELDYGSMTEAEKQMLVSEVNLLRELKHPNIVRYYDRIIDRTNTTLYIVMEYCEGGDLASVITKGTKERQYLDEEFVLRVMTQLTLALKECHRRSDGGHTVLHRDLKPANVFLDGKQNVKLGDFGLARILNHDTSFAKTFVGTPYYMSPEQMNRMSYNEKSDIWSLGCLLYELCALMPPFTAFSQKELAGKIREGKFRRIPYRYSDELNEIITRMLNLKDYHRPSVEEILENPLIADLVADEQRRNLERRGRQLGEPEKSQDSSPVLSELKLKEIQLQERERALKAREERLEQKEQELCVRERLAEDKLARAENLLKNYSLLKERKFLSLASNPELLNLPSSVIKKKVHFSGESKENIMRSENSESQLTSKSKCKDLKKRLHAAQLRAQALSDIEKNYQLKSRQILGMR

[5] = molecular target: Mitogen-activated protein kinase 14 (Homo sapiens) (UniProt Q16539); test: Inhibition of MAPK14 (unknown origin) at 100 nM in the presence of ATP by Kinome scan method relative to control
Sequence of Mitogen-activated protein kinase 14 (Homo sapiens) (Q16539 whole entry): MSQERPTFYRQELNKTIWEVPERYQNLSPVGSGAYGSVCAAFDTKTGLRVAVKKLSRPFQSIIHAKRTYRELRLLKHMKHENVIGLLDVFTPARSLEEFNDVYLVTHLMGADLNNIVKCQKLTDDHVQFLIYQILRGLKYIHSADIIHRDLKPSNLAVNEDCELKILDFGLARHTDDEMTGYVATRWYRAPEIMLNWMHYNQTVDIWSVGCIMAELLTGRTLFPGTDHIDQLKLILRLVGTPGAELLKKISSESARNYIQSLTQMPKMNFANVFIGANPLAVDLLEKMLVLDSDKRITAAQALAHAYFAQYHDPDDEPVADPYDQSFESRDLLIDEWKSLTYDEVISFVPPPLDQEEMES

[6] = molecular target: MAP kinase-activated protein kinase 2 (Homo sapiens) (UniProt P49137); test: Inhibition of MAPKAPK2 (unknown origin) at 1000 nM in the presence of ATP by Kinome scan method relative to control
[7] = molecular target: Mitogen-activated protein kinase 1 (Homo sapiens) (UniProt P28482); test: Inhibition of MAPK1 (unknown origin) at 1000 nM in the presence of ATP by Kinome scan method relative to control
Sequence of Mitogen-activated protein kinase 1 (Homo sapiens) (P28482 whole entry): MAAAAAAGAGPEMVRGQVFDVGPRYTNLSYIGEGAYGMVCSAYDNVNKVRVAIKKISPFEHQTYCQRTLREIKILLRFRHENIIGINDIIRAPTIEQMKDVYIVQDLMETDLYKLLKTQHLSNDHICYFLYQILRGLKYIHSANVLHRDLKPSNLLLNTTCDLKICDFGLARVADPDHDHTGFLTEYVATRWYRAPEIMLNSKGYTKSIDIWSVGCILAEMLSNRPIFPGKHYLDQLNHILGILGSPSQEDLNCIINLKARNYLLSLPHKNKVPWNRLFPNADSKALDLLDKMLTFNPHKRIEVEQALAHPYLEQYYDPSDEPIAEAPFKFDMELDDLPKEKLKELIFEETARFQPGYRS

Homo sapiens = organism: Homo sapiens; test: Inhibition of CDK2/cyclin A (unknown origin) at 100 nM in the presence of ATP by Kinome scan method relative to control
[8] = molecular target: Aurora kinase B (Homo sapiens) (UniProt Q96GD4); test: Inhibition of AURKB (unknown origin) at 1000 nM in the presence of ATP by Kinome scan method relative to control
Sequence of Aurora kinase B (Homo sapiens) (Q96GD4 whole entry): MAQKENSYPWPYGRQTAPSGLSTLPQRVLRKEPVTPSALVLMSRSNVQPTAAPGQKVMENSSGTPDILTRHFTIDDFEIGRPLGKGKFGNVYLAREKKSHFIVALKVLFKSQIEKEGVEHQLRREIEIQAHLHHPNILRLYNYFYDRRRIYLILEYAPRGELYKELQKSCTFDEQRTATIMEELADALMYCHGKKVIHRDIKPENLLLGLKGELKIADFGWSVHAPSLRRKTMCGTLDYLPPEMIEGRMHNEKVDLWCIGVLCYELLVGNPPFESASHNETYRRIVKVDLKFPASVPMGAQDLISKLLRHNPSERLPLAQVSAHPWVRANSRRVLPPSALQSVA

[9] = molecular target: Dual specificity protein kinase CLK1 (Homo sapiens) (UniProt P49759); test: Inhibition of CLK (unknown origin) in human MDA-MB-468 cells assessed as SRSF4 phosphorylation level incubated for 3 hrs by immunoblot analysis; format: cell-based
Sequence of Dual specificity protein kinase CLK1 (Homo sapiens) (P49759 whole entry, looked up, canonical isoform): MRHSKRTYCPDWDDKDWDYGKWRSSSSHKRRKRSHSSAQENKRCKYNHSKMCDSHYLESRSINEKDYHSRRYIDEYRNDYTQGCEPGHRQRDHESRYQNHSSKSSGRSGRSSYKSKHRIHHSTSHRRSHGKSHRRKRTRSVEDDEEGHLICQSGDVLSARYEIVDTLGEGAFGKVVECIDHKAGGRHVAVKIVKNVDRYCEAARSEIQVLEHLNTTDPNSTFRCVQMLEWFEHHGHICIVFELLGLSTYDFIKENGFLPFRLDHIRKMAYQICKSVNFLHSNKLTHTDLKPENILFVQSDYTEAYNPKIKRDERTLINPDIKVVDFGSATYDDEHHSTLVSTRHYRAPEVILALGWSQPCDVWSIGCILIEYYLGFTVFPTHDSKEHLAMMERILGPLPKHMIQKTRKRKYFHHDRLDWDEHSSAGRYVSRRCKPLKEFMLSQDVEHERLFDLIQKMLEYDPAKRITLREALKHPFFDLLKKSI

[10] = molecular target: Serine/threonine-protein kinase pim-1 (Homo sapiens) (UniProt P11309); test: Inhibition of PIM1 (unknown origin) at 100 nM in the presence of ATP by Kinome scan method relative to control
Sequence of Serine/threonine-protein kinase pim-1 (Homo sapiens) (P11309 whole entry, looked up): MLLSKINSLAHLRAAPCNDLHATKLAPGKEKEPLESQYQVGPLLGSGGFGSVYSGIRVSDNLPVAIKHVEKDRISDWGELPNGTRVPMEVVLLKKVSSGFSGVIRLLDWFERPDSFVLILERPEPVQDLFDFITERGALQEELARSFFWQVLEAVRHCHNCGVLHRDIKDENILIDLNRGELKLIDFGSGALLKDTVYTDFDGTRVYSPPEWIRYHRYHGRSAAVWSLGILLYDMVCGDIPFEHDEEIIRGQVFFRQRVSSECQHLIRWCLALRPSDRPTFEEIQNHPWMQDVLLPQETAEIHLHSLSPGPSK

[11] = molecular target: AMP-activated protein kinase (AMPK) alpha-1/beta-1/gamma-1 (Homo sapiens) (UniProt P54619+Q9Y478+Q13131); test: Inhibition of AMPK A1/B1/G1 (unknown origin) at 1000 nM in the presence of ATP by Kinome scan method relative to control; format: protein-complex assay
HCT-116 [12] = test: Induction of cell cycle arrest in human HCT-116 cells assessed as G2/M phase at 0.1 uM incubated for 24 hrs by flow cytometry analysis (Rvb=17.9%); format: functional
[13] = molecular target: Homeodomain-interacting protein kinase 1 (Homo sapiens) (UniProt Q86Z02); test: Inhibition of HIPK1 (unknown origin) at 1000 nM in the presence of ATP by Kinome scan method relative to control
Sequence of Homeodomain-interacting protein kinase 1 (Homo sapiens) (Q86Z02 whole entry, looked up): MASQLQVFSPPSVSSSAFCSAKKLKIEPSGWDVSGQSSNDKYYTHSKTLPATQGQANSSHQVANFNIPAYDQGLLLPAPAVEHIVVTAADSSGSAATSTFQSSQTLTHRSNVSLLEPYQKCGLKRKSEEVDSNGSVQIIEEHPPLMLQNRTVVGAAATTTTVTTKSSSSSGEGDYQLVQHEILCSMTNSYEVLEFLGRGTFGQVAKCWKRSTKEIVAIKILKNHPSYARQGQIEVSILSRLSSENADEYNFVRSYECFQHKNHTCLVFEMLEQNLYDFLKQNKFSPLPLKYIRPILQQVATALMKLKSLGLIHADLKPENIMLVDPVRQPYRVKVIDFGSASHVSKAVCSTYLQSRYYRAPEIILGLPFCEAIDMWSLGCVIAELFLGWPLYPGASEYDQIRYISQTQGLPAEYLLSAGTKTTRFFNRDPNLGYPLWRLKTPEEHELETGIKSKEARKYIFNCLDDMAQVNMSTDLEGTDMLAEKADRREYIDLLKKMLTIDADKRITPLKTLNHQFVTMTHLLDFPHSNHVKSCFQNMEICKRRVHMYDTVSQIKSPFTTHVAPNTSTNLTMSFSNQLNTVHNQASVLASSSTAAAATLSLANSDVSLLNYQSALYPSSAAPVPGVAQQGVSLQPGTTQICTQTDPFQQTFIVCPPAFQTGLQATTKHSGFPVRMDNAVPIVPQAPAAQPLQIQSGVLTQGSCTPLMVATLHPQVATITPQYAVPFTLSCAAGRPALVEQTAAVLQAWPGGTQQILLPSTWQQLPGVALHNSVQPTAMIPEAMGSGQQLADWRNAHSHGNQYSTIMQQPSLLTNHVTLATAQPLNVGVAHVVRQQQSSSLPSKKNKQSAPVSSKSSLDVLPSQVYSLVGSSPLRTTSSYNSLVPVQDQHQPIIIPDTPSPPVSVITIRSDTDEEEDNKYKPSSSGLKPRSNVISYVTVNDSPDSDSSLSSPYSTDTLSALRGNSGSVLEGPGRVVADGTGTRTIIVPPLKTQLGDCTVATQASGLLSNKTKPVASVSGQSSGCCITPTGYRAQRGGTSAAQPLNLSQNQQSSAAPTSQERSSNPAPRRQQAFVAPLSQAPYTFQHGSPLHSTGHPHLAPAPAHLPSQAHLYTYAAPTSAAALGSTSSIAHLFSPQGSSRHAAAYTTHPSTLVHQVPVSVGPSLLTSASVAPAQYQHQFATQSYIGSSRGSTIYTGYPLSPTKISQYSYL

[14] = molecular target: Mitogen-activated protein kinase 3 (Homo sapiens) (UniProt P27361); test: Inhibition of MAPK3 (unknown origin) at 100 nM in the presence of ATP by Kinome scan method relative to control
HCT-116 [15] = test: Induction of cell cycle arrest in human HCT-116 cells assessed as S phase at 1 uM incubated for 24 hrs by flow cytometry analysis (Rvb=46.4%); format: functional
[16] = molecular target: Ephrin type-A receptor 5 (Homo sapiens) (UniProt P54756); test: Inhibition of EPHA5 (unknown origin) at 1000 nM in the presence of ATP by Kinome scan method relative to control
Sequence of Ephrin type-A receptor 5 (Homo sapiens) (P54756 whole entry): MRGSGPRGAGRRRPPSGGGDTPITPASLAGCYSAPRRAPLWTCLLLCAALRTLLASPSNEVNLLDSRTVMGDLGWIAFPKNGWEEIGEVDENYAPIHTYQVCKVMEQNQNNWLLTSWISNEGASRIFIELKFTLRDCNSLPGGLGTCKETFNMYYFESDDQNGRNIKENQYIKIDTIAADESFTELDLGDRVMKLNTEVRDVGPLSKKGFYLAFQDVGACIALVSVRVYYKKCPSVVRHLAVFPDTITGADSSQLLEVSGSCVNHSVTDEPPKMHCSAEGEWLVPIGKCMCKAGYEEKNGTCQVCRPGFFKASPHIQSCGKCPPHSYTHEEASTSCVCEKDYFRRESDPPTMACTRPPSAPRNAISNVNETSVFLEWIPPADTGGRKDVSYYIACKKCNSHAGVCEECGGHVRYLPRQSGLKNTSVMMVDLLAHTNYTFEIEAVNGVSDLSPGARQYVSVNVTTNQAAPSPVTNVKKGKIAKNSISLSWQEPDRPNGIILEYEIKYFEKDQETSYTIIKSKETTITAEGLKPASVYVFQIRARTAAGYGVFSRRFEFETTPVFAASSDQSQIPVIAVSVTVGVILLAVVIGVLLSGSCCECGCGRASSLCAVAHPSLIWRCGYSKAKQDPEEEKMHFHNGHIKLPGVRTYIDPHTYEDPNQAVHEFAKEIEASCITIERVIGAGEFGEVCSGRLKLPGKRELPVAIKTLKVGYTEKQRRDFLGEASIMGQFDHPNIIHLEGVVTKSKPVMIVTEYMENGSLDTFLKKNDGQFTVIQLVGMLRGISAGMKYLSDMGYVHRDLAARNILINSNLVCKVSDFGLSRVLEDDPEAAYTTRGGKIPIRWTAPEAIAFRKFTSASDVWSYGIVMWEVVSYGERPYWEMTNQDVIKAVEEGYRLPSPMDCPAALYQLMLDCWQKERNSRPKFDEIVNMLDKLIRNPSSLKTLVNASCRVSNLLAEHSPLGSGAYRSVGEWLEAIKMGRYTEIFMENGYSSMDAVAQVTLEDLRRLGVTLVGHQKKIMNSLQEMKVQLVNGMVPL

HCT-116 [17] = test: Induction of cell cycle arrest in human HCT-116 cells assessed as G2/M phase at 1 uM incubated for 6 hrs by flow cytometry analysis (Rvb=25.8%); format: functional
HCT-116 [18] = test: Induction of cell cycle arrest in human HCT-116 cells assessed as G0/G1 phase at 0.1 uM incubated for 24 hrs by flow cytometry analysis (Rvb=35.7%); format: functional
[19] = molecular target: Dual specificity protein kinase CLK1 (Homo sapiens) (UniProt P49759); test: Inhibition of CLK (unknown origin) in human 184-hTERT cells assessed as induction in alternative splicing effect in S6K skipped exon incubated for 6 hrs by RT-PCR analysis; format: cell-based; conditions: dose 0.2-5 µM
How it was run: (§1)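 Cells exposed to graded T3 concentrations for 6 h (chosen to avoid cytotoxicity), with a DMSO vehicle control. Total RNA was reverse-transcribed with oligo-dT primers. Targeted splice or conjoined-gene products were quantified by real-time qPCR or by targeted next-generation sequencing. Conjoined-gene isoform expression was normalized to a sequenced housekeeping gene.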

[20] = molecular target: Rho-associated protein kinase 1 (Homo sapiens) (UniProt Q13464); test: Inhibition of ROCK1 (unknown origin) at 1000 nM in the presence of ATP by Kinome scan method relative to control
[21] = molecular target: PI3-kinase p110-alpha/p85-alpha (Homo sapiens) (UniProt P27986+P42336); test: Inhibition of PIK3CA/PIK3R1 (unknown origin) at 100 nM in the presence of ATP by Kinome scan method relative to control; format: protein-complex assay
[22] = molecular target: Focal adhesion kinase 1 (Homo sapiens) (UniProt Q05397); test: Inhibition of PTK2 (unknown origin) at 100 nM in the presence of ATP by Kinome scan method relative to control
HCT-116 [23] = test: Induction of cell cycle arrest in human HCT-116 cells assessed as G2/M phase at 10 uM incubated for 6 hrs by flow cytometry analysis (Rvb=25.8%); format: functional
HCT-116 [24] = test: Induction of cell cycle arrest in human HCT-116 cells assessed as G0/G1 phase at 10 uM incubated for 24 hrs by flow cytometry analysis (Rvb=35.7%); format: functional
[25] = molecular target: Tyrosine-protein kinase JAK1 (Homo sapiens) (UniProt P23458); test: Inhibition of JAK1 (unknown origin) at 100 nM in the presence of ATP by Kinome scan method relative to control
[26] = molecular target: Ephrin type-A receptor 5 (Homo sapiens) (UniProt P54756); test: Inhibition of EPHA5 (unknown origin) at 100 nM in the presence of ATP by Kinome scan method relative to control
[27] = molecular target: Dual specificity protein kinase CLK1 (Homo sapiens) (UniProt P49759); test: Inhibition of CLK (unknown origin) in human 184-hTERT cells assessed as induction in alternative splicing effect in S6K skipped exon /canonical form incubated for 6 hrs by RT-PCR analysis; format: cell-based; conditions: dose 0.2-5 µM; how it was run: as §1
HCT-116 [28] = test: Induction of apoptosis in human HCT-116 cells assessed as necrosis cells at 0.5 uM incubated for > 6 hrs by annexin V/PI staining based analysis (Rvb=0.55%); format: functional
HCT-116 [29] = test: Induction of apoptosis in human HCT-116 cells assessed as late apoptosis at 1 uM incubated for > 6 hrs by annexin V/PI staining based analysis (Rvb=6.12%); format: functional
[30] = molecular target: Calcium/calmodulin-dependent protein kinase type 1 (Homo sapiens) (UniProt Q14012); test: Inhibition of CAMK1 (unknown origin) at 1000 nM in the presence of ATP by Kinome scan method relative to control
Sequence of Calcium/calmodulin-dependent protein kinase type 1 (Homo sapiens) (Q14012 whole entry, looked up): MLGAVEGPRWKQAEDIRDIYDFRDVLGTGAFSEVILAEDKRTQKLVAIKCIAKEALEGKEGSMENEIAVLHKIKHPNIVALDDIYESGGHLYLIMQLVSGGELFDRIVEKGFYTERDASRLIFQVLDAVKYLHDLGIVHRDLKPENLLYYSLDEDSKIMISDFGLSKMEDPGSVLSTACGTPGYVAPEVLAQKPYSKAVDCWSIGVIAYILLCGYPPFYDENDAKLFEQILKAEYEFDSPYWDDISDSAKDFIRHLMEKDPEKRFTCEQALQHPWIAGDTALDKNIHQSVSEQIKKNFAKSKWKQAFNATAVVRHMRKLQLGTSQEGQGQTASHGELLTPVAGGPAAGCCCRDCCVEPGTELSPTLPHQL

## CN1CCN(C(=O)C(C)(C)c2ccc(C(=O)Nc3cn4cc(-c5ccncc5)ccc4n3)cc2)CC1 [T3-CLK]
[1]
  inhibition: -6%
[2]
  inhibition: 37%
[3]
  inhibition: -3%
[4]
  inhibition: 24%
[5]
  inhibition: 5%
[6]
  inhibition: 2%
[7]
  inhibition: 4%
Homo sapiens
  inhibition: 0%
[8]
  inhibition: 16%
[9]
  inhibition: Active
[10]
  inhibition: 16%
[11]
  inhibition: 0%
HCT-116 [12]
  Activity: 20.7%
[13]
  inhibition: 3%
[14]
  inhibition: 6%
HCT-116 [15]
  Activity: 46.7%
[16]
  inhibition: -5%
HCT-116 [17]
  Activity: 34.6%
HCT-116 [18]
  Activity: 38.7%
[19]
  inhibition: Dose-Dependent Effect
[20]
  inhibition: 9%
[21]
  inhibition: 4%
[22]
  inhibition: -9%
HCT-116 [23]
  Activity: 26.3%
HCT-116 [24]
  Activity: 21.3%
[25]
  inhibition: 11%
[26]
  inhibition: -6%
[27]
  inhibition: Dose-Dependent Effect
HCT-116 [28]
  Activity: 0.69%
HCT-116 [29]
  Activity: 7.46%
[30]
  inhibition: 5%
